Measurements reported in ChEMBL document CHEMBL4312019, “Design, synthesis, and evaluation of compounds capable of reducing Pseudomonas aeruginosa virulence” (Eur J Med Chem, 2020).
In brackets after ≈: the same amount, converted by molar mass. Activity calls are given as the source filed them. No cut-off for these calls is given here.

Key:
[1] = biological target: Muscarinic acetylcholine receptor M1 (Homo sapiens) (UniProt P11229); assay: Displacement of [3H]-QNB/[3H]-NMS from human recombinant muscarinic acetylcholine M1 receptor expressed in stable CHO cells incubated for 90 mins by microbeta scintillation counting method; type: cell-based
Chain of Muscarinic acetylcholine receptor M1 (Homo sapiens) (P11229 whole entry): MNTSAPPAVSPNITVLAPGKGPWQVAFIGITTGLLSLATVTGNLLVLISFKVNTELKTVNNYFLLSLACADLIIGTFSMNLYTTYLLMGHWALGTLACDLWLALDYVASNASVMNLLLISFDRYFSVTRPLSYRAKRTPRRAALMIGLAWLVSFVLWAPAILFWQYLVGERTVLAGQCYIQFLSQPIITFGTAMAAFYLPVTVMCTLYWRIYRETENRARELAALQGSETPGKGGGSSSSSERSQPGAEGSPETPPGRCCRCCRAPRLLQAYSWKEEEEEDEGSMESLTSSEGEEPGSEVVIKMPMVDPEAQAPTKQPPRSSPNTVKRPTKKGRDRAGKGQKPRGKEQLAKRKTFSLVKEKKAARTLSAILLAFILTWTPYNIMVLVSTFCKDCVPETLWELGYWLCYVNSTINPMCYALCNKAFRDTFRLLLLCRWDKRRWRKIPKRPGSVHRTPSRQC

[2] = tested on: NIH3T3; assay: Cytotoxicity against mouse NIH/3T3 cells measured after 48 hrs by MTT assay; type: cell-based; details: NIH3T3, 48 h
[3] = biological target: 5-hydroxytryptamine receptor 1A (Homo sapiens) (UniProt P08908); assay: Displacement of [3H]-8-OH-DPAT from human recombinant 5HT1A receptor expressed in stable CHO cells at 10 uM incubated for 90 mins by microbeta scintillation counting method; type: cell-based
In short: (§1)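 Primary radioligand binding screen run by the NIMH Psychoactive Drug Screening Program, with one test level of 10 μM. The read-out was inhibition of radioligand binding at each receptor.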

[4] = biological target: 5-hydroxytryptamine receptor 1B (Homo sapiens) (UniProt P28222); assay: Displacement of [3H]-5-CT from human recombinant 5HT1B receptor expressed in stable HEK cells at 10 uM incubated for 90 mins by microbeta scintillation counting method; type: cell-based; in short: as §1
[5] = biological target: 5-hydroxytryptamine receptor 1D (Homo sapiens) (UniProt P28221); assay: Displacement of [3H]-5-CT from human recombinant 5HT1D receptor expressed in HEKT cells at 10 uM incubated for 90 mins by microbeta scintillation counting method; type: cell-based; in short: as §1
[6] = biological target: 5-hydroxytryptamine receptor 2B (Homo sapiens) (UniProt P41595); assay: Displacement of [3H]-LSD from human recombinant 5HT2B receptor expressed in stable HEK cells at 10 uM incubated for 90 mins by microbeta scintillation counting method; type: cell-based; in short: as §1
[7] = biological target: 5-hydroxytryptamine receptor 2C (Homo sapiens) (UniProt P28335); assay: Displacement of [3H]-Mesulergin from human recombinant 5HT2C receptor expressed in CHO cells at 10 uM incubated for 90 mins by microbeta scintillation counting method; type: cell-based; in short: as §1
Chain of 5-hydroxytryptamine receptor 2C (Homo sapiens) (P28335 whole entry): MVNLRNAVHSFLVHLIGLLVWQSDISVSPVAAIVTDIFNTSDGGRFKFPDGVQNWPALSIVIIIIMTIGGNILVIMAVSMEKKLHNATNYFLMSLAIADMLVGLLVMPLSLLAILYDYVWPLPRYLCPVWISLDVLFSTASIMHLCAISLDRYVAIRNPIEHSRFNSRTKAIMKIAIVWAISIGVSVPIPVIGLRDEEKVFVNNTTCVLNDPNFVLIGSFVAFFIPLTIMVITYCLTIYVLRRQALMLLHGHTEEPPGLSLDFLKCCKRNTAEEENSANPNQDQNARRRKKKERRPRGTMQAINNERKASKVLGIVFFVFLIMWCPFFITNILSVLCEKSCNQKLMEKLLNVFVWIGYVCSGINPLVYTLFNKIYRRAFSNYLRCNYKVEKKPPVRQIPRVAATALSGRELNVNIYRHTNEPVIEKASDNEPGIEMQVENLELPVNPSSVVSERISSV

[8] = biological target: 5-hydroxytryptamine receptor 3A (Homo sapiens) (UniProt P46098); assay: Displacement of [3H]-GR65630 from human recombinant 5HT3 receptor expressed in HEKT cells at 10 uM incubated for 90 mins by microbeta scintillation counting method; type: cell-based; in short: as §1
[9] = biological target: Alpha-1A adrenergic receptor (Homo sapiens) (UniProt P35348); assay: Displacement of [3H]-prazosin from human recombinant alpha1A adrenergic receptor at 10 uM incubated for 90 mins by microbeta scintillation counting method; in short: as §1
[10] = biological target: Alpha-1D adrenergic receptor (Homo sapiens) (UniProt P25100); assay: Displacement of [3H]-8-OH-DPAT from human recombinant alpha1D adrenergic receptor at 10 uM incubated for 90 mins by microbeta scintillation counting method; in short: as §1
[11] = biological target: Beta-3 adrenergic receptor (Homo sapiens) (UniProt P13945); assay: Displacement of [3H]-CGP12177 from human recombinant adrenergic beta3 receptor expressed in Flp-In HEK cells incubated for 90 mins by microbeta scintillation counting method; type: cell-based
Chain of Beta-3 adrenergic receptor (Homo sapiens) (P13945 whole entry, looked up): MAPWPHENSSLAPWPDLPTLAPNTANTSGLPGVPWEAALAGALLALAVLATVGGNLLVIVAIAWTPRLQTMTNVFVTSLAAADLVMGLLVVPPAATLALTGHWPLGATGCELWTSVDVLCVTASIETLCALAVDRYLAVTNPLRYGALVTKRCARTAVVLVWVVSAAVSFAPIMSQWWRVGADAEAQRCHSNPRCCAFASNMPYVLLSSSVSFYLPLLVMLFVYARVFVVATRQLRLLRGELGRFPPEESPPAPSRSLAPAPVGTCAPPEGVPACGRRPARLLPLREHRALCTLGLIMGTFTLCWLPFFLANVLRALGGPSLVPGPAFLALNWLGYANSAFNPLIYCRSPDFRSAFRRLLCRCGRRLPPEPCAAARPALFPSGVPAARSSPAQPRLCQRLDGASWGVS

[12] = biological target: D(3) dopamine receptor (Homo sapiens) (UniProt P35462); assay: Displacement of [3H]-N-methylspiperone from human recombinant dopamine D3 receptor expressed in HEKT cells incubated for 90 mins by microbeta scintillation counting method; type: cell-based
[13] = biological target: D(4) dopamine receptor (Homo sapiens) (UniProt P21917); assay: Displacement of [3H]-methylspiperone from human recombinant dopamine D4 receptor expressed in stable HEK cells incubated for 90 mins by microbeta scintillation counting method; type: cell-based
Chain of D(4) dopamine receptor (Homo sapiens) (P21917 whole entry): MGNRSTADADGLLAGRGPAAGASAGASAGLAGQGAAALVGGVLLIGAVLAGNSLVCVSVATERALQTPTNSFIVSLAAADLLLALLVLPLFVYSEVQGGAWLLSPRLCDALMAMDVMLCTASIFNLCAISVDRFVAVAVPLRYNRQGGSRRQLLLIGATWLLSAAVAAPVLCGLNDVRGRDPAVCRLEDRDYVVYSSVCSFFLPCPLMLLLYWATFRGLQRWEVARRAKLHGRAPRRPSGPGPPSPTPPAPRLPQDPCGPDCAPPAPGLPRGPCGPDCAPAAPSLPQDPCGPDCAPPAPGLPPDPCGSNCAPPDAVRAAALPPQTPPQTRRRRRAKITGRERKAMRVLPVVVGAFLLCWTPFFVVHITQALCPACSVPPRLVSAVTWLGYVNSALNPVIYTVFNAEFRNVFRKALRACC

[14] = biological target: D(1B) dopamine receptor (Homo sapiens) (UniProt P21918); assay: Displacement of [3H]-SCH23390 from human recombinant dopamine D5 receptor expressed in HEKT cells incubated for 90 mins by microbeta scintillation counting method; type: cell-based
[15] = biological target: Sodium-dependent dopamine transporter (Homo sapiens) (UniProt Q01959); assay: Displacement of [3H]-Win35428 from human recombinant DAT receptor expressed in stable HEK cells incubated for 90 mins by microbeta scintillation counting method; type: cell-based
[16] = biological target: GABA-A receptor; anion channel (Rattus norvegicus) (UniProt O09028+P15431+P18506+P18508+P19969+P20236+P23574+P23576+P28471+P28473+P30191+P62813+P63079+P63138+Q91ZM7+Q9ES14); assay: Displacement of [3H]-Muscimol from GABAA receptor in rat brain incubated for 90 mins by microbeta scintillation counting method; type: tissue-based
[17] = biological target: Delta-type opioid receptor (Homo sapiens) (UniProt P41143); assay: Displacement of [3H]-DADLE from human recombinant DOR receptor expressed in stable HEK cells incubated for 90 mins by microbeta scintillation counting method; type: cell-based
Chain of Delta-type opioid receptor (Homo sapiens) (P41143 whole entry): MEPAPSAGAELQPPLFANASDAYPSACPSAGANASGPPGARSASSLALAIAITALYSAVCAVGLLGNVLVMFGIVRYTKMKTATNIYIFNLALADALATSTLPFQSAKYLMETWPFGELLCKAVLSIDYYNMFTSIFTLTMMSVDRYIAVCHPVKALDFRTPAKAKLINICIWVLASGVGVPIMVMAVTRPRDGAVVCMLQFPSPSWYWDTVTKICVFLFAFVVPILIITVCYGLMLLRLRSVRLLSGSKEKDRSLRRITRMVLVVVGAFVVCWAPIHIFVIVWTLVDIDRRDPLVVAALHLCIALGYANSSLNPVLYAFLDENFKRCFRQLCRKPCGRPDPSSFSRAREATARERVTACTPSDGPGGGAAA

[18] = biological target: Kappa-type opioid receptor (Homo sapiens) (UniProt P41145); assay: Displacement of [3H]-U69593 from human recombinant KOR receptor expressed in stable HEK cells incubated for 90 mins by microbeta scintillation counting method; type: cell-based
[19] = biological target: Histamine H1 receptor (Homo sapiens) (UniProt P35367); assay: Displacement of [3H]-Pyrilamine from human recombinant histamine H1 receptor expressed in stable HEK cells incubated for 90 mins by microbeta scintillation counting method; type: cell-based
Chain of Histamine H1 receptor (Homo sapiens) (P35367 whole entry): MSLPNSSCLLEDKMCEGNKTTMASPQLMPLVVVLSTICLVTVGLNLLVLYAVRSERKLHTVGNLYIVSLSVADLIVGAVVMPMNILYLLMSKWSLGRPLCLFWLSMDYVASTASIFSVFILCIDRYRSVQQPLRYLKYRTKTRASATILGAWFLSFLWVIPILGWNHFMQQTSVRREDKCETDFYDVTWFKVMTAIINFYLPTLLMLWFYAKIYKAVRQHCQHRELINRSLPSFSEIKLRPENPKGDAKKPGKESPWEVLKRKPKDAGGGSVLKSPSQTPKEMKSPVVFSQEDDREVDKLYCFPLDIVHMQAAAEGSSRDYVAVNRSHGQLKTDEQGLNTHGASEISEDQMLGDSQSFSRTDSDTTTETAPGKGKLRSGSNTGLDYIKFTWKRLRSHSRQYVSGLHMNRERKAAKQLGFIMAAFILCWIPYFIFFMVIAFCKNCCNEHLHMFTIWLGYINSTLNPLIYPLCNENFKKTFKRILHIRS

[20] = biological target: Histamine H2 receptor (Homo sapiens) (UniProt P25021); assay: Displacement of [125I]-Iodoaminopotentidine from human recombinant histamine H2 receptor expressed in stable HEK cells incubated for 90 mins by microbeta scintillation counting method; type: cell-based
Chain of Histamine H2 receptor (Homo sapiens) (P25021 whole entry): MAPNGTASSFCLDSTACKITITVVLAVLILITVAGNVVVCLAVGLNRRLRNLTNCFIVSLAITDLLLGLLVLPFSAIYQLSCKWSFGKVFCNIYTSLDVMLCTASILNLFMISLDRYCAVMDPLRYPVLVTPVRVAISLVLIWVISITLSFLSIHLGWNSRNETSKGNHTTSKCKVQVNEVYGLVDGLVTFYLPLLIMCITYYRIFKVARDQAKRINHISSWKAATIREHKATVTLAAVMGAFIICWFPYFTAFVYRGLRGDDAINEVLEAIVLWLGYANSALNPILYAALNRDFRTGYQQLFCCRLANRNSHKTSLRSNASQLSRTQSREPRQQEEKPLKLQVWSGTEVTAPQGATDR

[21] = biological target: Histamine H3 receptor (Homo sapiens) (UniProt Q9Y5N1); assay: Displacement of [3H]-alpha-methylhistamine from human recombinant histamine H3 receptor expressed in Flp-In HEK cells incubated for 90 mins by microbeta scintillation counting method; type: cell-based
[22] = biological target: Histamine H4 receptor (Homo sapiens) (UniProt Q9H3N8); assay: Displacement of [3H]-Histamine from human recombinant histamine H4 receptor expressed in HEKT cells incubated for 90 mins by microbeta scintillation counting method; type: cell-based
Chain of Histamine H4 receptor (Homo sapiens) (Q9H3N8 whole entry): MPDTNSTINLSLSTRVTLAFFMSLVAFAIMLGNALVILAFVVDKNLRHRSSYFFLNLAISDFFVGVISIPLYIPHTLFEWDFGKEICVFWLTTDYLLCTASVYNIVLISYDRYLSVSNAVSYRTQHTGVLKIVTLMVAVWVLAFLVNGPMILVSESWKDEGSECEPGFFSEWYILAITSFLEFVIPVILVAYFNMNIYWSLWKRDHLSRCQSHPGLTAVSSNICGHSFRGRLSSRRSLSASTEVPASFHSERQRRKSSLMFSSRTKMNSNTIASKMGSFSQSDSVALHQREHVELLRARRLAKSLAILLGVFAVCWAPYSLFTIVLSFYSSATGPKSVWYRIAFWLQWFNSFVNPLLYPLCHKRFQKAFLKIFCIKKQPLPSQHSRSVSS

[23] = biological target: Muscarinic acetylcholine receptor M2 (Homo sapiens) (UniProt P08172); assay: Displacement of [3H]-QNB/[3H]-NMS from human recombinant muscarinic acetylcholine M2 receptor expressed in stable CHO cells incubated for 90 mins by microbeta scintillation counting method; type: cell-based
Chain of Muscarinic acetylcholine receptor M2 (Homo sapiens) (P08172 whole entry): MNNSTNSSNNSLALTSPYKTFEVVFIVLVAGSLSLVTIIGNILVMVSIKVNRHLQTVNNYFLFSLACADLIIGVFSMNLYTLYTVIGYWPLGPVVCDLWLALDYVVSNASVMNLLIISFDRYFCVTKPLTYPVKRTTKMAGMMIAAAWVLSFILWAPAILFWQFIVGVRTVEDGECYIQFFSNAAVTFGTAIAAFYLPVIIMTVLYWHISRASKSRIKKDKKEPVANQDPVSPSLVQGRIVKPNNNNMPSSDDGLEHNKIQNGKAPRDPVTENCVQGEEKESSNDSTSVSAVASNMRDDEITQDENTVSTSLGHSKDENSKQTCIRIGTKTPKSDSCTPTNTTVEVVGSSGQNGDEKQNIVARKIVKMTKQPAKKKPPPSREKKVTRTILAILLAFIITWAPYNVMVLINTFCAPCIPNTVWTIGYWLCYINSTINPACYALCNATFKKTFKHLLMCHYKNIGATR

[24] = biological target: Muscarinic acetylcholine receptor M3 (Homo sapiens) (UniProt P20309); assay: Displacement of [3H]-QNB/[3H]-NMS from human recombinant muscarinic acetylcholine M3 receptor expressed in stable CHO cells incubated for 90 mins by microbeta scintillation counting method; type: cell-based
Chain of Muscarinic acetylcholine receptor M3 (Homo sapiens) (P20309 whole entry, looked up): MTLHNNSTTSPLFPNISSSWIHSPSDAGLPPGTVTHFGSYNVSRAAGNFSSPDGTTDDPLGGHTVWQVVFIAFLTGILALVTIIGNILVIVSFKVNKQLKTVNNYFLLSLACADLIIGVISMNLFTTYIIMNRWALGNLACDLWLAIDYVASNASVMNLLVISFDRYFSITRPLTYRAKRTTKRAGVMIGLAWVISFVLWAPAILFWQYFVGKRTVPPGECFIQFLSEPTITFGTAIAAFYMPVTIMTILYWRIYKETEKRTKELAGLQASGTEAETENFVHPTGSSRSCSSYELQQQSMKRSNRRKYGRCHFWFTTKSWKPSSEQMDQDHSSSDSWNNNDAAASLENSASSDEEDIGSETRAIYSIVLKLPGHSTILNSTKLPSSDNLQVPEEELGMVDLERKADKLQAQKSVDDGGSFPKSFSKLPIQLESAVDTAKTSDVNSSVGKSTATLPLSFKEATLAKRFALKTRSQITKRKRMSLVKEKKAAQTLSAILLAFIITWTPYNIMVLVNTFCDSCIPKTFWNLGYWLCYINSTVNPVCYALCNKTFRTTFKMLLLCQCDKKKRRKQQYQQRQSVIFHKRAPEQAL

[25] = biological target: Muscarinic acetylcholine receptor M4 (Homo sapiens) (UniProt P08173); assay: Displacement of [3H]-QNB/[3H]-NMS from human recombinant muscarinic acetylcholine M4 receptor expressed in stable CHO cells incubated for 90 mins by microbeta scintillation counting method; type: cell-based
[26] = biological target: Muscarinic acetylcholine receptor M5 (Homo sapiens) (UniProt P08912); assay: Displacement of [3H]-QNB/[3H]-NMS from human recombinant muscarinic acetylcholine M5 receptor expressed in stable CHO cells incubated for 90 mins by microbeta scintillation counting method; type: cell-based
Chain of Muscarinic acetylcholine receptor M5 (Homo sapiens) (P08912 whole entry): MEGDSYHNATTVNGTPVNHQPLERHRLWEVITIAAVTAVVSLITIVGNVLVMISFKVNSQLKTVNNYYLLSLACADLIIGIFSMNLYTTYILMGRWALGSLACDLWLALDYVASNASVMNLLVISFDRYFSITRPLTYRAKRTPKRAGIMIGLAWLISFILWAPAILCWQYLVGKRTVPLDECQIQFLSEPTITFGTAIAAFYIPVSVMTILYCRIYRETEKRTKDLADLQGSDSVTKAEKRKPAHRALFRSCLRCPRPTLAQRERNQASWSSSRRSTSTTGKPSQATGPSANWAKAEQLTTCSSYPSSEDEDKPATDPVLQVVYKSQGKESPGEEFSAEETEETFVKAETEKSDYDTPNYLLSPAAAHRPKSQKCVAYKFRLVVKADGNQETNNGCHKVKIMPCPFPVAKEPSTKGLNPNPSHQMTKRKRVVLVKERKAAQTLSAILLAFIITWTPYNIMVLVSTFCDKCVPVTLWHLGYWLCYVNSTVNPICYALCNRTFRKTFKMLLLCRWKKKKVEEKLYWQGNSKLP

[27] = species: Rattus norvegicus; assay: Displacement of [3H]-PK11195 from PBR in rat brain incubated for 90 mins by microbeta scintillation counting method; type: tissue-based
[28] = biological target: Sigma non-opioid intracellular receptor 1 (Homo sapiens) (UniProt Q99720); assay: Displacement of [3H]-Pentazocine from human recombinant sigma1 receptor expressed in HEKT cells incubated for 90 mins by microbeta scintillation counting method; type: cell-based

In the case of `Cn1c2cccc(=O)c-2nc2ccccc21` [PYOCYANIN], the inhibition [1] is reported as “inactive”, the IC50 [2] is reported as 3.54 µg/mL (≈ 16.8 µM) and the inhibition [3] is reported as “inactive”. The inhibition [4] was “inactive”, the inhibition [5] was “inactive” and the inhibition [6] was “inactive”. The inhibition [7] was “inactive”, the inhibition [8] was “inactive” and the inhibition [9] was “inactive”. For the same molecule, the inhibition [10] was “inactive”, the inhibition [11] was “inactive” and the inhibition [12] was “inactive”. The inhibition [13] was “inactive”, the inhibition [14] was “inactive” and the inhibition [15] was “inactive”. For the same molecule, the inhibition [16] was “inactive”, the inhibition [17] was “inactive” and the inhibition [18] was “inactive”. For the same molecule, the inhibition [19] was “inactive”, the inhibition [20] was “inactive” and the inhibition [21] was “inactive”. The inhibition [22] was “inactive”, the inhibition [23] was “inactive” and the inhibition [24] was “inactive”. The inhibition [25] was “inactive”, the inhibition [26] was “inactive” and the inhibition [27] was “inactive”. For the same molecule, the inhibition [28] was “inactive”.
